Experimental data taken from ChEMBL document CHEMBL4513216, “Probing the Open Global Health Chemical Diversity Library for Multistage-Active Starting Points for Next-Generation Antimalarials” (ACS Infect Dis, 2020).

Test: Toxicity liver stage against HepG2, at 10uM
Assay type: cell-based
Parameters: test concentration 10 uM, cell line HepG2-A16-CD81EGFP
Details: human, HepG2-A16-CD81EGFP cells; read-out: INHIBITION
How it was run: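 Uninfected HepG2-A16-CD81EGFP cells, 3 × 10^3 per well, 1536-well, plated on prespotted compound at 10 μM final, parasite-free screening media added to match infected plates; puromycin 10 μM positive, DMSO 0.5% negative; run in parallel with 48 h PbLuc assay at 37 °C, 5% CO2; viability by CellTiter-Glo luminescence, normalized to controls.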
Compound `O=c1c(Cc2ccccc2)c(O)ccn1Cc1ccco1` has a cytotoxicity at 10 µM of 5.01%.
`O=C1CN(C(=O)OCc2ccccc2)CC(O)CN1Cc1ccco1` (stereo not drawn) showed a cytotoxicity at 10 µM of -9.92%.
Compound `O=C(CSC1CCCC1)N1CCN(C(=O)C2CC2c2cccs2)CC1` (stereo not drawn) has a cytotoxicity at 10 µM of 4.48%.
`N#Cc1cccnc1OC1CCN(C(=O)c2cc(C3CC3)on2)CC1` showed a cytotoxicity at 10 µM of 0.253%.
In the case of `COc1ccc(CC(=O)Nc2c(C)nc(N3CCOCC3)nc2C)cc1`, the cytotoxicity at 10 µM is reported as 5.39%.
`CCSc1ccccc1C(=O)N1CCC(S(=O)(=O)c2nncn2C)CC1` showed a cytotoxicity at 10 µM of 0.595%.
With `CC(C)Nc1nc2c(c(NC3CC3)n1)CCN(C(=O)C1CCOC1)CC2` (stereo not drawn) the cytotoxicity at 10 µM was -145%.
With `Cc1occc1C(=O)N1CCCn2cnc(CN3CCCC3=O)c2C1` the cytotoxicity at 10 µM was 4.24%.
Work on `CCN(CC)CCN1CCO[C@H]2[C@@H](OCc3ccccn3)CC[C@@H]21` yielded a cytotoxicity at 10 µM of -7.66%.
In the case of `Cc1ccc(CN2CCOC3(CCCN(C(=O)c4ccco4)C3)C2)o1` (stereo not drawn), the cytotoxicity at 10 µM is reported as -3.27%.
Work on `CCN(c1ccc(C(=O)NCCN2CCOCC2)cc1)S(=O)(=O)CC` yielded a cytotoxicity at 10 µM of 6.89%.
`COCCN1C[C@@H]2CN(C(=O)[C@H]3CCCO3)C[C@@H]2C1=O` showed a cytotoxicity at 10 µM of 5.82%.
Compound `CCc1ccccc1NC(=O)CCc1cnn(C)c1` has a cytotoxicity at 10 µM of 8.66%.
With `Fc1ccc(F)c(CN2CCC(c3cnccn3)CC2)c1` the cytotoxicity at 10 µM was -1.61%.
For `CN1CCC2(Cc3ccccc3CN(C(=O)Cc3cccc(Cl)c3)C2)C1` (stereo not drawn), the cytotoxicity at 10 µM was 6.91%.
Work on `COC(=O)c1ccc(C)c(N2CCNC2=O)c1` yielded a cytotoxicity at 10 µM of 9.81%.
With `CCc1nc(CS(=O)(=O)Cc2noc(C3CC3)n2)cs1` the cytotoxicity at 10 µM was -7.38%.
For `Cc1ccc(C2CSCCN2CCS(C)(=O)=O)cc1` (stereo not drawn), the cytotoxicity at 10 µM was -8.3%.
For `Oc1cccc(CNCCC2CCCO2)c1` (stereo not drawn), the cytotoxicity at 10 µM was 4.08%.
Work on `Cc1csc(N2CCN(Cc3ccccn3)CC2)n1` yielded a cytotoxicity at 10 µM of 6.14%.
For `O=C(C1CCOC1)N1CCN(CC(F)(F)F)c2ccccc21` (stereo not drawn), the cytotoxicity at 10 µM was -5.74%.
Work on `Cc1nn2cccnc2c1C(=O)NCc1ccccc1OC1CCC1` yielded a cytotoxicity at 10 µM of -46.4%.
With `COc1ccc(N2CCC(NS(=O)(=O)N(C)C(C)C)CC2)cc1` the cytotoxicity at 10 µM was 6.62%.
In the case of `COCCN(C)C(=O)NCCc1coc(-c2ccc(C)cc2)n1`, the cytotoxicity at 10 µM is reported as 8.13%.
`FC(F)(F)Oc1ccc(CN2CCCC(n3cncn3)C2)cc1` (stereo not drawn) showed a cytotoxicity at 10 µM of -14.4%.
For `CC(=O)c1cccc(OC(C)C(=O)Nc2cnn(CCN(C)C)c2)c1` (stereo not drawn), the cytotoxicity at 10 µM was 3.45%.
In the case of `Cc1ccc(C(NC(=O)CN2CCc3cncnc3C2)C2CC2)cc1` (stereo not drawn), the cytotoxicity at 10 µM is reported as 9.31%.
`CCc1nc(CNC2CCN(c3ccc(OC)cc3)CC2)cs1` gave a cytotoxicity at 10 µM of -12.8%.
`Cc1cc(C)c(CNC(=O)N2CCNC(=O)C2)c(=O)[nH]1` gave a cytotoxicity at 10 µM of -0.535%.
`Cc1nc(-c2ccc(NCCc3ccc(O)cc3)nc2)[nH]c(=O)c1C` showed a cytotoxicity at 10 µM of 20.5%.
In the case of `COc1ccccc1N1CCC(CNC(=O)CN2CSCC2=O)C1` (stereo not drawn), the cytotoxicity at 10 µM is reported as -1.33%.
Compound `Cc1ccoc1CNC(C)c1nnc2n1CCCC2` (stereo not drawn) has a cytotoxicity at 10 µM of -12.6%.
Compound `CCN(CC(=O)N(C)C)C(=O)c1cc(-c2cccc(Cl)c2)no1` has a cytotoxicity at 10 µM of 6.17%.
For `CC(C)c1noc(CN(CCC2CCCCC2)CC(N)=O)n1`, the cytotoxicity at 10 µM was 2.94%.
Compound `CC(=O)N1CCC(CCNC(C)c2cc(F)cc(F)c2)CC1` (stereo not drawn) has a cytotoxicity at 10 µM of -0.988%.
`Cc1nc2cc(C(=O)N(CCC#N)CCC#N)ccc2n1C` gave a cytotoxicity at 10 µM of -3.91%.
For `CCN(C)S(=O)(=O)NCC1(c2cccc(Br)c2)CC1`, the cytotoxicity at 10 µM was 10.7%.
Compound `N#CCCN1CCC(=Cc2ccccc2)CC1` has a cytotoxicity at 10 µM of -2.75%.
Work on `CCc1nonc1NC(=O)C(C)Oc1ccccc1F` (stereo not drawn) yielded a cytotoxicity at 10 µM of 12%.
`Cc1nc(NC(=O)C2CCCN(C(N)=O)C2)sc1-c1ccccc1` (stereo not drawn) showed a cytotoxicity at 10 µM of 9.31%.
In the case of `CCc1cnc(N2CCN(Cc3ccncc3)CC2)s1`, the cytotoxicity at 10 µM is reported as 40.8%.
With `CC(C)(C)[S+]([O-])CCNC(=O)c1cccc2ncccc12` (stereo not drawn) the cytotoxicity at 10 µM was -45.1%.
`COc1cccc(CC2CCCN2CCCC#N)c1` (stereo not drawn) showed a cytotoxicity at 10 µM of -43.7%.
Work on `CN(CC1CCN(CCO)CC1)CC(O)c1ccc(F)cc1` (stereo not drawn) yielded a cytotoxicity at 10 µM of -52.8%.
With `O=C(NCC1CCOC1)N1CCN(c2ncccn2)CC1` (stereo not drawn) the cytotoxicity at 10 µM was -39.8%.
Work on `COc1ccc(Cc2ncc3c(n2)CN(C(=O)C(C)(C)C)C3)cc1` yielded a cytotoxicity at 10 µM of -1.1%.
In the case of `CC(C)CC(C)NC1CCN(c2cccc(-c3cscn3)c2)CC1` (stereo not drawn), the cytotoxicity at 10 µM is reported as -56.8%.
For `CSCC[C@@H](CO)Nc1nc(-c2ccccn2)nc2c1c(C)nn2C`, the cytotoxicity at 10 µM was 2.7%.
`O=C(NCc1cccc(F)c1F)c1cc(CN2CCCC(O)C2)on1` (stereo not drawn) showed a cytotoxicity at 10 µM of -45.9%.
Work on `O=C(N1CCCC1)N1CCC(Nc2ccncn2)CC1` yielded a cytotoxicity at 10 µM of -42.1%.
Work on `O=C1CC[C@H]2CN(c3ncc(F)cn3)CC[C@H]2N1CCc1ccccc1` yielded a cytotoxicity at 10 µM of 9.61%.
With `CCN(CC)C(CNCc1cc(F)cc(F)c1)c1ccco1` (stereo not drawn) the cytotoxicity at 10 µM was 5.44%.
In the case of `Cc1nccn1CCCN1CCCC(c2nccn2C)C1` (stereo not drawn), the cytotoxicity at 10 µM is reported as -10.3%.
Compound `CCN1CC(CN(C)Cc2nc(-c3ccc(C)o3)oc2C)CC1=O` (stereo not drawn) has a cytotoxicity at 10 µM of 5.88%.
`Cc1ccc(OC2(C(=O)O)CCN(C/C=C/c3ccco3)CC2)cn1` showed a cytotoxicity at 10 µM of -1.64%.
For `CC(C)CC(=O)N1CCCCC(NC(=O)CCc2cccnc2)C1` (stereo not drawn), the cytotoxicity at 10 µM was -1.62%.
`CCNC(=O)[C@@H]1C[C@@H](n2cc(CN(CC)CC)nn2)CN1` gave a cytotoxicity at 10 µM of 0.334%.
For `CSc1ncc(CN2CC(Oc3c(C)cccc3C)C2)cn1`, the cytotoxicity at 10 µM was 10.3%.
With `CCCOc1ccc(C(=O)N2C[C@@H](CN3CCCC3)[C@@H](CO)C2)cc1Cl` the cytotoxicity at 10 µM was -5.84%.
Work on `COC(=O)CCCC(=O)N1CCCCC1c1ccc(F)cc1` (stereo not drawn) yielded a cytotoxicity at 10 µM of -42.7%.
`Cc1cc(CN(C)c2nc(-c3ccccn3)nc3c2CCNCC3)n[nH]1` showed a cytotoxicity at 10 µM of -5.48%.
`CN(c1ncccc1CNC(=O)c1csnn1)C1CCCCC1` showed a cytotoxicity at 10 µM of -9.31%.
Compound `CC(=O)N1CCCCC1c1cc(CO)[nH]n1` (stereo not drawn) has a cytotoxicity at 10 µM of -0.671%.
For `Cn1cc(-c2nc(CN3CCc4c(ncn4C)C3)cs2)cn1`, the cytotoxicity at 10 µM was -6.54%.
`CCc1ocnc1C(=O)N1CCCC1c1noc(C2CC2)n1` (stereo not drawn) showed a cytotoxicity at 10 µM of -4.45%.
For `COCC(=O)NC(C)Cc1ccc(Br)cc1` (stereo not drawn), the cytotoxicity at 10 µM was -1.01%.
Compound `CC(C)(C)c1cnc(CN2CCC[C@H]2CO)o1` has a cytotoxicity at 10 µM of -14.8%.
In the case of `Cc1ccc2oc(C(=O)N3CCCC(c4noc(C)n4)C3)cc2n1` (stereo not drawn), the cytotoxicity at 10 µM is reported as -3.56%.
`COc1c(CNC(c2nccn2C)C(C)C)c(C)nn1C` (stereo not drawn) gave a cytotoxicity at 10 µM of -7.46%.
`Cc1nc(C)n(CC2CCCCN2CC(=O)Nc2ccncc2)n1` (stereo not drawn) gave a cytotoxicity at 10 µM of -0.344%.
`c1ccc(-c2nc(CN3CCc4c(ncn4C4CC4)C3)cs2)cc1` showed a cytotoxicity at 10 µM of -8.65%.
`COc1ccc(CN2CCCCC2c2n[nH]cc2-c2cc(C)no2)cc1` (stereo not drawn) gave a cytotoxicity at 10 µM of 20.8%.
For `CCn1c(CN2CCC(O)(c3ccc4c(c3)OCO4)CC2)cnc1SC`, the cytotoxicity at 10 µM was 6.96%.
`Cc1c(C2CCCN(C(=O)Cc3ccccn3)C2)n2c(nc1=O)CCC2` (stereo not drawn) gave a cytotoxicity at 10 µM of 8.39%.
Compound `CO[C@H]1CN(Cc2cccc(C#N)c2)[C@@H]2COC[C@H]12` has a cytotoxicity at 10 µM of -5.77%.
Compound `CC(C)c1noc(CN2CCC(C3CCCCCN3S(C)(=O)=O)CC2)n1` (stereo not drawn) has a cytotoxicity at 10 µM of -2.71%.
`O=C1[C@H]2CN(CC3CC3)C[C@H]2CN1c1ccsc1` showed a cytotoxicity at 10 µM of 2.88%.
In the case of `CC(C)Nc1nc2c(cc1C(=O)NCC1CC1)CCN(C)CC2`, the cytotoxicity at 10 µM is reported as -5.72%.
With `Cc1ccc(N2CC[C@H]3C[C@@H](C(=O)N4CCOCC4)O[C@H]3C2)nn1` the cytotoxicity at 10 µM was 4.94%.
In the case of `O=c1[nH]c2cn(-c3cccc(Cl)c3)c(=O)n2n1Cc1cccc(F)c1`, the cytotoxicity at 10 µM is reported as 11%.
`Cc1ccccc1SCC(=O)NC1CCC(n2cnnc2)CC1` (stereo not drawn) gave a cytotoxicity at 10 µM of -48%.
In the case of `COc1ccccc1-c1nnc2n1N=C(N)C(C#N)S2` (stereo not drawn), the cytotoxicity at 10 µM is reported as 1.5%.
In the case of `C=c1ccoc1=C1NN=C(CNCCn2cccn2)O1`, the cytotoxicity at 10 µM is reported as -5.02%.
